Shown are actives, neighbours in structure and some others; about 3.5% of the full set was active somewhere.
Thrombin inh: thrombin (human) inhibition; 220,000 compounds, 0.26% hits; inhibition, % at 5 µM; alpha-thrombin, Boc-VPR-AMC fluorogenic substrate cleavage; AID 1046; P00734;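 active means inhibition at or above 40%; inactive means inhibition below 40%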;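 further: 0% = enzyme with no compound and 100% = wells without enzyme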
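signal = AMC fluorescence, 355/460 nm | material = human alpha-thrombin enzyme | control set = enzyme without compound as high, wells lacking enzyme as low | times = reaction at room temperature | read-out basis = percent inhibition scaled between no-compound controls and no-enzyme blanks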
AHR activator: activates the human aryl hydrocarbon receptor; P35869; AHR-responsive luciferase reporter cells, luminescence; activation, % at 5 µM; 320,000 compounds, 2.5% hits; AID 2796; in the data active means activation above about 47%;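 further: 0% = vehicle wells and 100% = reference agonist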
Target sequence (P35869 whole entry, looked up): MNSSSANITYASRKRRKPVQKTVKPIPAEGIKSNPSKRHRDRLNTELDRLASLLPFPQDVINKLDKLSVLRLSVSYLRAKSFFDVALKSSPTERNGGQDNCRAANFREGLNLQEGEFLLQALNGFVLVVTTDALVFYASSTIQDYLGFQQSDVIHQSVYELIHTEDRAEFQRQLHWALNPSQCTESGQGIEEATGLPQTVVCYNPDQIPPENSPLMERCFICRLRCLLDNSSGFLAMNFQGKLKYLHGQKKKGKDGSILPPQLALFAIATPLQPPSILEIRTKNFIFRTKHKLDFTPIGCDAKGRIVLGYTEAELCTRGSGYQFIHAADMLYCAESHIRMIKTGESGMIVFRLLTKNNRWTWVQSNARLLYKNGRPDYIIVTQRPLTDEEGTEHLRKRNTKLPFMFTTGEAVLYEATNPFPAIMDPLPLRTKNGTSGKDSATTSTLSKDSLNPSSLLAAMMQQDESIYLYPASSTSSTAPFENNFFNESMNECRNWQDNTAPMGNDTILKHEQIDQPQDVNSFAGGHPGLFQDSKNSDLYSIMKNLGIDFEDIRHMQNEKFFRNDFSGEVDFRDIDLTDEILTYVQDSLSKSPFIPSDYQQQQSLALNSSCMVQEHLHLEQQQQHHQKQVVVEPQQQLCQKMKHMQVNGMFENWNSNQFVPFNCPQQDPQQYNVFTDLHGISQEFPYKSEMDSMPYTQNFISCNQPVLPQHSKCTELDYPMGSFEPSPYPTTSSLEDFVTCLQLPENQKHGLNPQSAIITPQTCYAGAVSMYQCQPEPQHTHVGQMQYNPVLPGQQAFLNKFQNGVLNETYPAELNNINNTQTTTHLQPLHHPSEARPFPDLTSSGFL
STAT3 activator: STAT3 signaling activation | activation (% of control), % at 5.6 µM | 190,000 compounds, 0.91% hits | U3A cells, IL-6 STAT3-luciferase reporter, luminescence; 100% = signal with IL-6 EC80 alone;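 active means activation above the screen-wide mean of compound activation plus 3 SD, cut at about 130% in these data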;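 further: 0% = background luminescence of wells with medium and substrate only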
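Test system: human U3A cells carrying STAT3-luciferase construct; control set: IL-6-only wells as 100% reference; timing: compound pre-incubation 1 h before IL-6, then 6 h stimulation at 37 °C; also added: IL-6 stimulus at 33 ng/mL final; evaluation: % activation versus median of IL-6-stimulated wells; detection: reporter luminescence signal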
KLK5 inh: blocks human kallikrein 5 protease activity | recombinant hK5, fluorogenic AMC substrate cleavage | inhibition, % at 5 µM | 210,000 compounds, 0.59% hits;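 active means inhibition of 40% or more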;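 further: 0% = enzyme controls without compound and 100% = no-enzyme blanks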
FXIa inh 1536: inhibitors of human coagulation factor XIa. 220,000 compounds, 0.14% hits. inhibition, % at 5 µM. P03951. purified FXIa, Boc-Glu-Ala-Arg-AMC fluorogenic substrate;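 active means inhibition of at least 40%; inactive means inhibition below 40%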;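 further: fluorescence of freed AMC excited at 355 nm; 0% = enzyme without compound and 100% = no enzyme blank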
FXIIa inh: blocks human coagulation factor XIIa protease activity; inhibition, % at 5 µM; 220,000 compounds, 0.3% hits; AID 800; purified FXIIa, Boc-QGR-AMC fluorogenic substrate, 2 h; P00748; in the data active means inhibition above about 40%;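 further: 0% = enzyme with no compound and 100% = blank without enzyme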
The depositor's hits bear a star; . = no result given.

SMILES | Thrombin inh | AHR activator | STAT3 activator | KLK5 inh | FXIa inh 1536 | FXIIa inh
COc1cccc2cc(C(=O)NC3CC4CCC3C4)oc12 (stereo unspecified) | . | 25 | . | . | . | .
Cc1ccc(OCC(=O)NN=C2c3ccccc3-c3ccccc32)cc1 | -1 | 1 | 83 | 2 | 5 | 15
C=CCn1c(SCc2c(C)noc2C)nc2ccccc2c1=O | 4 | -3 | 103 | -5 | 1 | 18
CC(=O)N1CCn2c3c(c(=O)c4cc(C)ccc42)CCC31 (stereo unspecified) | 2 | -2 | 102 | -5 | -5 | 13
O=[N+]([O-])c1cc(-c2ccn[nH]2)ccc1Cl | -9 | -2 | 96 | 2 | -1 | 4
COc1cccc(CC2(CO)CCCN(Cc3ccc(OC)c(C)c3OC)C2)c1 (stereo unspecified) | . | -1 | . | . | . | .
O=c1cc(-c2ccc([N+](=O)[O-])cc2)nc2cc(-c3ccc(Cl)cc3)[nH]n12 | 63* | 1 | 97 | 48* | 16 | -3
COc1ccc(OC)c(C2=Nn3c(nnc3-c3cccc(OC(C)C)c3)SC2)c1 | -5 | 8 | 106 | -6 | 1 | 12
CSc1ccccc1NC(=O)CN(C)CC(=O)c1[nH]c(C)c(C(C)=O)c1C | . | 5 | . | . | . | .
O=C1CCNc2ccc(-c3ccccc3)cc21 | -1 | 15 | 92 | -9 | 3 | 7
CCOC(=O)C(C(=O)OCC)N(C#N)c1nc(SC)nc(N(C)C)n1 | -3 | 62* | 101 | 9 | 0 | -2
CC(C)Oc1ccc(-c2cc(=O)[nH]c(=O)[nH]2)cc1 | -2 | 69* | 103 | 2 | 4 | -3
COc1cc(C2Nc3cc(C)c(C)cc3NC3=C2C(=O)CC(C)(C)C3)ccc1OC(C)=O (stereo unspecified) | . | 61* | . | . | . | .
Cc1ccc(OCC(=O)Nc2ccc(N3CCCC3)cc2)cc1C | 6 | -1 | 106 | -11 | 18 | 26
O=C(N/N=C/c1ccc(Br)s1)c1ccco1 | 3 | 0 | . | -6 | 7 | 6
CCc1cc2c(Sc3nc4ccccc4s3)ncnc2s1 | 9 | 32 | 178* | 7 | 13 | 28
Cc1cc(C(=O)Cn2ncc(Cl)c(Cl)c2=O)c(C)n1CC(F)(F)F | 24 | 1 | 104 | 72* | 18 | 31
COc1cc(CNc2ccc(N3CCCC3)cc2)ccc1OCc1ccccc1 | -12 | 10 | 134* | -4 | 0 | 7
CCOC(=O)c1c(C)n(C)c2ccc(OCC(N)=O)cc12 | -4 | 70* | 105 | 1 | -1 | 14
CC1CCN(C(=O)COc2cccc3c2CCN(Cc2ccccc2)C3=O)CC1 | -6 | -3 | 99 | -4 | -4 | 4
Cc1occc1C(=O)Nc1cc(=O)n(C)c(=O)n1C | -1 | 66* | 97 | -9 | -5 | 6
CCn1ncc(Br)c1C(=O)Nc1cccc(F)c1 | -2 | 14 | 89 | -2 | -6 | 6
C/C(=N\Nc1ccc([N+](=O)[O-])cc1)c1ccc(N2CCOCC2)cc1 | -4 | 7 | . | -3 | 3 | 6
CCc1ccc2oc(-c3cc(N)ccc3Cl)nc2c1 | 1 | 49* | 122 | -34 | -2 | 6
O=C(NC1CC1)C(=O)c1c[nH]c2ccccc12 | . | 63* | . | . | . | .
SMILES | Thrombin inh | AHR activator | STAT3 activator | KLK5 inh | FXIa inh 1536 | FXIIa inh
O=C1CN(S(=O)(=O)c2ccc([N+](=O)[O-])cc2)CC(=O)N1 | . | 0 | . | . | . | .
O=C(Nc1ccc(F)cc1F)Nc1sccc1-c1nc2ccccc2s1 | 4 | 29 | . | 7 | 6 | 7
Cn1c(Cl)nc2c1c(=O)n(Cc1cccc(Br)c1)c(=O)n2C | 104* | 2 | 96 | 34 | 14 | 12
COc1ccc(OC)c2c1sc(=NC(=O)c1cccc(N3C(=O)CCC3=O)c1)n2C | 1 | 70* | 105 | 6 | 2 | 13
O=C(NC(=S)Nc1ccc(S(=O)(=O)Nc2ncccn2)cc1)c1ccc(Br)cc1 | 2 | 1 | 98 | 3 | -5 | 2
COc1ccc(NC(=S)N(CCc2c(C)[nH]c3ccc(C)cc23)Cc2cccnc2)cc1 | -1 | 54* | 103 | -13 | 2 | -1
Cc1ccc2[nH]c(=O)c(C(c3nnnn3CC3CCCO3)N3CCCc4ccccc43)cc2c1 (stereo unspecified) | -1 | 12 | 118 | -10 | 6 | 3
O=C(NC1CC1)C1=C[C@H](c2c[nH]c3ccccc23)C[C@H](OCCCCO)O1 | -3 | 72* | . | -1 | -1 | 7
C=CCOc1ccccc1/C=N/NC(=O)c1ccc(Cl)cc1Cl | -6 | 69* | 108 | -5 | 2 | 3
Cc1c(NC(=O)CSc2ccc(Cl)cc2)cccc1-c1nc2cc(Cl)ccc2o1 | -18 | 97* | 99 | -7 | 0 | 6
CCOc1ccccc1NC(=O)NC(=O)N(C)S(=O)(=O)c1ccc(C)cc1 | -5 | 64* | 103 | -2 | -1 | 11
O=C(Nc1nccs1)C(=O)c1c[nH]c2ccccc12 | -1 | 59* | 136* | -1 | -8 | -2
COc1ccc(/C(O)=C2/C(=O)C(=O)N(CCN(C)C)C2c2cccnc2)cc1C (stereo unspecified) | -14 | 3 | 100 | -1 | -5 | 5
[O-]/C(=C(\C(=S)Nc1ccccc1F)[n+]1ccccc1)c1ccc(-c2ccccc2)cc1 | 0 | 60* | 109 | 5 | 1 | 7
N/C(=N\OC(=O)c1cccc([N+](=O)[O-])c1)c1cccnc1 | -1 | 114* | 100 | 14 | 23 | 16
Cn1nc(C(F)(F)F)c2cc(C(=O)Nc3ccc(Cl)cc3)sc21 | -3 | 64* | 82 | -11 | 4 | 13
CN(C)S(=O)(=O)c1ccc(NC(=O)Cc2ccc(S(=O)(=O)N3CCOCC3)s2)cc1 | -1 | 1 | 96 | -3 | 9 | 11
COc1cccc(NC(=O)N2CCc3ccccc3C2)c1 | . | 41 | . | . | . | .
O=C(CSc1ccc(-c2ccc3c(c2)OCO3)nn1)Nc1nccs1 | 22 | 17 | 102 | 13 | 8 | 9
Cc1ccc(C(=O)ONC(=O)c2ccc(Cl)cc2)cc1[N+](=O)[O-] | . | 55* | . | . | . | .
COc1cccc2sc(Nc3nc(-c4ccncc4)cs3)nc12 | 1 | 64* | 109 | -4 | 3 | 8
COc1ccccc1NC(=O)CSc1c2c(nc3ccccc13)CCC2 | 1 | 47* | 100 | -7 | 4 | 9
CCOC(CNC(=O)C(=O)Nc1cc2c3c(c1)CCC(=O)N3CCC2)OCC | . | 2 | . | . | . | .
O=C(CC(Nc1ccc(F)cc1)C(=O)OCC(=O)c1cccs1)c1ccccc1 (stereo unspecified) | 50* | 0 | 99 | -2 | -6 | 6
COc1cccc(C(=O)Nc2ccc(C(F)(F)F)n(C)c2=O)c1 | -1 | 56* | 84 | -3 | -1 | 8
CCCOc1ccccc1NC(=O)CC1Nc2ccccc2NC1=O (stereo unspecified) | -3 | 49* | 92 | -9 | -8 | 5
Cc1cccc(NC(=O)CC2C(=O)NC3CCCCC3N2C(=O)c2ccccc2Cl)c1 (stereo unspecified) | -14 | 0 | . | -3 | -5 | -4
CSCCC(NC(=O)c1ccco1)C(=O)NCC1CCCO1 (stereo unspecified) | . | -1 | . | . | . | .
COC(=O)Cc1ccc(NC(=S)N2CCN(c3ccc(F)cc3)CC2)cc1 | 53* | 0 | 83 | 72* | -4 | 33
